The source of these data is ChEMBL document CHEMBL1777667, “Synthesis and antibacterial activity of some binaphthyl-supported macrocycles containing a cationic amino acid” (2011).

In brackets after ≈: the same amount, converted by molar mass. Where only a bound is given, the exact number is not on record here.

As usually defined, the MIC is the lowest concentration found to suppress growth.

One experiment has as its system Staphylococcus aureus. Kind of experiment: Antibacterial activity against Staphylococcus aureus ATCC 6538P by two fold dilution method. The experiment is classed as functional.
Settings: not given
Put shortly: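 Compounds dissolved in 10% methanol/water as stock, diluted in water, then serially twofold-diluted in LB across eight wells in triplicate. Overnight (14 h) LB culture grown at 37 °C, diluted 1 in 1,000 and added to wells. Media-only, no-compound and vancomycin controls were run. Operator was blinded. MIC read by eye as the concentration next to the first well of obvious growth.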
In the case of `COC(=O)[C@@H]1CC=CCc2cc3ccccc3c(c2OC)-c2c(OC)c(cc3ccccc23)CC(NC(C)=O)C(=O)N[C@H](CCCCN)C(=O)N1.Cl` (mixture of isomers; 1), the MIC stood at 16 µg/mL. Regarding `COC(=O)[C@@H]1CC=CCc2cc3ccccc3c(c2OC)-c2c(OC)c(cc3ccccc23)CC(NC(C)=O)C(=O)N[C@H](CCCCN)C(=O)N1.Cl` (mixture of isomers; 21), the MIC turned out to be 62 µg/mL. `COC(=O)[C@@H]1C/C=C/Cc2cc3ccccc3c(c2OC)-c2c(OC)c(cc3ccccc23)CC(NC(C)=O)C(=O)N[C@H](CCCNC(=N)N)C(=O)N1.Cl` (mixture of isomers; 24) showed an MIC of 62 µg/mL.

`COC(=O)[C@@H]1CC=CCc2cc3ccccc3c(c2OC)-c2c(OC)c(cc3ccccc23)CC(NC(C)=O)C(=O)N[C@H](CCCCN)C(=O)N1.Cl` (mixture of isomers; 25) returned a minimum inhibitory concentration (MIC) of 31 µg/mL. In turn, `COC(=O)[C@@H]1CC=CCc2cc3ccccc3c(c2OC)-c2c(OC)c(cc3ccccc23)CC(NC(C)=O)C(=O)N[C@H](CCCCN)C(=O)N1.Cl` (mixture of isomers; 26) displayed an MIC of 8 µg/mL.

Still in this experiment, the particulars now being: Staphylococcus aureus, ATCC 6538P; read-out: MIC.
Consider `C=CCc1cc2ccccc2c(-c2c(OC)c(CC(NC(C)=O)C(=O)N[C@H](CCCNC(=N)N)C(=O)N[C@@H](CC=C)C(=O)OC)cc3ccccc23)c1OC` (some centres not stated), for which the minimal inhibitory concentration (MIC) worked out at 4 µg/mL (≈ 5.33 µM). `C=CCc1cc2ccccc2c(-c2c(OC)c(CC(NC(C)=O)C(=O)N[C@@H](CCCNC(=N)N)C(=O)N[C@@H](CC=C)C(=O)OC)cc3ccccc23)c1OC` (some centres not stated): the MIC stood at 4 µg/mL (≈ 5.33 µM). The same measure, in the same setting: as for `COC(=O)[C@@H]1C/C=C/Cc2cc3ccccc3c(c2OC)-c2c(OC)c(cc3ccccc23)CC(NC(C)=O)C(=O)N[C@H](CCCCNC(=O)OC(C)(C)C)C(=O)N1` (mixture of isomers), the figure is greater than 250 µg/mL; as for `COC(=O)[C@@H]1C/C=C/Cc2cc3ccccc3c(c2OC)-c2c(OC)c(cc3ccccc23)CC(NC(C)=O)C(=O)N[C@H](CCCNC(=N)NS(=O)(=O)c2c(C)c(C)c3c(c2C)CCC(C)(C)O3)C(=O)N1` (mixture of isomers), 31 µg/mL.

Regarding `COC(=O)[C@@H]1C/C=C/Cc2cc3ccccc3c(c2OC)-c2c(OC)c(cc3ccccc23)CC(NC(C)=O)C(=O)N[C@@H](CCCCNC(=O)OCC2c3ccccc3-c3ccccc32)C(=O)N1` (mixture of isomers), the minimal inhibitory concentration (MIC) is greater than 250 µg/mL. Regarding `COC(=O)[C@@H]1C/C=C/Cc2cc3ccccc3c(c2OC)-c2c(OC)c(cc3ccccc23)CC(NC(C)=O)C(=O)N[C@@H](C)C(=O)N[C@@H](CCCCN)C(=O)N1.Cl` (mixture of isomers), the minimum inhibitory concentration (MIC) is greater than 250 µg/mL. The same measure, in the same setting: as for `COC(=O)[C@@H]1C/C=C/Cc2cc3ccccc3c(c2OC)-c2c(OC)c(cc3ccccc23)CC(NC(C)=O)C(=O)N[C@H](CCCNC(=N)N)C(=O)N1.Cl` (mixture of isomers; 22), the figure is 62 µg/mL.
